A short description of data set [1]: (§1) Inhibition of NF-kappaB in HUVECtert assessed as reduction in TNFalpha-induced VCAM-1 expression level pretreated for 30 mins followed by TNFalpha stimulation measured after 18 hrs by flow cytometry. Further details: species or system Homo sapiens. The gist of the method:
(§2)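 FITC-antibody surface staining, flow cytometry; expression relative to TNFα-stimulated control. Parthenolide 10 μM as positive control; means ± SD, n = 3, one-way ANOVA/Dunnett versus vehicle.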

The species entered for data set [2] is Homo sapiens. The data set is described as §1. The gist of the method: as §2
A short description of data set [3]: (§3) Inhibition of NF-kappaB in HUVECtert assessed as reduction in TNFalpha-induced ICAM-1 expression level pretreated for 30 mins followed by TNFalpha stimulation measured after 18 hrs by flow cytometry. On the set-up: species or system Homo sapiens. The gist of the method:
as §2
For orientation: A flow cytometer gives signals particle by particle.

The species named for data set [4] is Homo sapiens. The data set is described as §3. The gist of the method: as §2
Data set [5] addresses T1, Inhibitor of nuclear factor kappa-B kinase subunit beta (Homo sapiens) (UniProt O14920).
T1 sequence (whole entry): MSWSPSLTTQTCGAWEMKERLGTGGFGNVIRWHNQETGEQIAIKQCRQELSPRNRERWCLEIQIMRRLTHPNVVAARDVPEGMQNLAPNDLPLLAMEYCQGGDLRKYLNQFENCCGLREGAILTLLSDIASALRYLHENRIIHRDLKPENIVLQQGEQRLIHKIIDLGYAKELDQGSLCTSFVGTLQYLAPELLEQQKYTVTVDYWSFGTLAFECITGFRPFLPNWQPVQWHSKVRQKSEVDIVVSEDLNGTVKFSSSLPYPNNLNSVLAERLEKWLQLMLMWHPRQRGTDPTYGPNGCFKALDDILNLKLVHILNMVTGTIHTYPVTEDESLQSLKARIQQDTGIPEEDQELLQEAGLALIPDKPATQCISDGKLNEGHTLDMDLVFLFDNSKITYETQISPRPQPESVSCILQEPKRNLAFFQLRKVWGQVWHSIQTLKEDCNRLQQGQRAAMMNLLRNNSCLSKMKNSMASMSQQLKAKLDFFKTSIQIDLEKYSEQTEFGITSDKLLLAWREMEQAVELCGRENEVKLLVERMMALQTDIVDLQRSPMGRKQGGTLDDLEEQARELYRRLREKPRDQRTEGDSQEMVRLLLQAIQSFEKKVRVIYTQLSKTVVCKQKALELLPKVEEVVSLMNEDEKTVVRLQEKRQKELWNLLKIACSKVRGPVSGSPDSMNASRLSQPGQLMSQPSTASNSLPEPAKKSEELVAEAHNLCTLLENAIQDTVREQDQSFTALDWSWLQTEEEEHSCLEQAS
The experiment in a line: Inhibition of IKKbeta phosphorylation level in TNFalpha-stimulated HUVECtert at 2 uM pretreated for 30 mins followed by TNFalpha stimulation measured after 5 to 15 mins by Western blot analysis. The gist of the method:
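HUVECtert on gelatin-coated dishes pretreated with 2 μM agent or 0.1% DMSO, then TNFα 10 ng/mL; p-IKKα/β, p-IκBα and total IκBα immunoblotted at 5 or 15 min post-stimulation, actin loading control; means ± SD, n = 3, one-way ANOVA/Dunnett.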

Data set [6] is described as follows: Effect on basal E-selectin expression level in HUVECtert at 0.5 to 10 uM incubated for 30 mins by flow cytometry. As to conditions: human, 0.5 h. The data set is classed as ADME. The gist of the method:
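Unstimulated HUVECtert treated with 0.5−10 μM test agent without TNFα; surface VCAM-1, ICAM-1 or E-selectin stained with FITC-labelled antibodies and read by flow cytometry.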

The species entered for data set [7] is Homo sapiens. Nature of the data set: Inhibition of de novo protein synthesis in HUVECtert at 2 to 5 uM after 30 mins by Click-iT OPP/Alexa fluor 488 picolyl azide reagent based flow cytometry. The data set is classed as functional. The gist of the method: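 HUVECtert (1 × 10^6 cells in tubes) exposed 30 min to agent (2 or 5 μM; cycloheximide 1−35 μM) or vehicle, then 20 μM OPP 30 min; fixed, permeabilised, Alexa 488 click-labelled in Tris buffer pH 7.4; FL-1 flow cytometry relative to control; n = 3, one-way ANOVA/Dunnett.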

Data set [8] addresses Transcription factor p65 (Homo sapiens) (UniProt Q04206). The experiment in a line: Inhibition of NF-kappaB p65 binding to DNA consensus in TNFalpha-stimulated HUVECtert at 2 uM pretreated for 30 mins followed by TNFalpha stimulation measured after 1 hr […]. For orientation: A western blot detects proteins with antibodies after separation by electrophoresis.

The species named for data set [9] is Homo sapiens. The experiment in a line: Reduction in p53 level in HUVECtert at 2 uM after 8 hrs by Western blot analysis. The data set is classed as functional.
A short description of data set [10]: (§4) Inhibition of NF-kappaB in HUVECtert assessed as reduction in TNFalpha-induced E-selectin expression level pretreated for 30 mins followed by TNFalpha stimulation measured after 5 hrs by flow cytometry. On the set-up: species or system Homo sapiens. The gist of the method: as §2
The species named for data set [11] is Homo sapiens. Described as §4. The gist of the method:
as §2

The species named for data set [12] is Homo sapiens. Nature of the data set: Cytotoxicity against TNFalpha-stimulated HUVECtert assessed as reduction in cell viability incubated for 30 mins followed by TNFalpha stimulation measured after 17.5 hrs by resazurin dye based fluorescence assay. The data set is classed as functional. The gist of the method: (§5)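 HUVECtert (passage ≤15) seeded on gelatin-coated wells, grown 48 h, then exposed to test agent or 0.1% DMSO vehicle, with or without TNFα; digitonin 100 μg/mL as positive control. After 18 h, supernatant removed, cells washed, then 2 h with 10 μg/mL resazurin in PBS; metabolic conversion read relative to vehicle.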
Background: Alamar Blue is a resazurin reagent that responds to reducing activity.

The species entered for data set [13] is Homo sapiens. Nature of the data set: Inhibition of NF-kappaB in HUVECtert assessed as reduction in TNFalpha-induced VCAM-1 mRNA expression level at 5 uM pretreated for 30 mins followed by TNFalpha stimulation measured after 4 hrs by qRT-PCR analysis.
Data set [14] is filed under the species Homo sapiens. The experiment in a line: Inhibition of NF-kappaB in HUVECtert assessed as reduction in TNFalpha-induced VCAM-1 mRNA expression level at 0.5 uM pretreated for 30 mins followed by TNFalpha stimulation measured after 4 hrs by qRT-PCR analysis.
The species named for data set [15] is Homo sapiens. Nature of the data set: Cytotoxicity against HUVECtert assessed as reduction in cell viability after 18 hrs by resazurin dye based fluorescence assay. The data set is classed as functional. The gist of the method: as §5
The species named for data set [16] is Homo sapiens. Nature of the data set: Inhibition of NF-kappaB in HUVECtert assessed as reduction in TNFalpha-induced E-selectin mRNA expression level at 0.5 to 5 uM pretreated for 30 mins followed by TNFalpha stimulation measured after 2 hrs by qRT-PCR analysis.
The species entered for data set [17] is Homo sapiens. The experiment in a line: Inhibition of de novo protein synthesis in HUVECtert at 2 to 5 uM after 30 mins by Click-iT OPP/Alexa fluor 488 picolyl azide reagent based confocal fluorescence microscopy. The data set is classed as functional. The gist of the method:
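Cells on gelatin coverslips (24 h) exposed 30 min to agent (2 or 5 μM; cycloheximide 1, 3.5, 35 μM) or 0.1% DMSO, then 20 μM OPP for 30 min; formaldehyde fixation, Triton permeabilisation, Alexa 488 picolyl azide click reaction 30 min, nuclear counterstain; confocal imaging at 10×, constant gain and exposure.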

The species named for data set [18] is Homo sapiens. The experiment in a line: Inhibition of NF-kappaB in HUVECtert assessed as reduction in TNFalpha-induced ICAM-1 mRNA expression level at 0.5 to 5 uM pretreated for 30 mins followed by TNFalpha stimulation measured after 4 hrs by qRT-PCR analysis.
Data set [19] addresses Transcription factor p65 (Homo sapiens) (UniProt Q04206). The experiment in a line: Inhibition of TNFalpha-stimulated NF-kappaB p65 nuclear translocation in HUVECtert nuclear extracts at 2 uM pretreated for 30 mins followed by TNFalpha stimulation measured after 1 hr by Western blot method. The gist of the method: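 Cells grown 48 h, pretreated 30 min with 2 μM or 0.1% DMSO, then TNFα 10 ng/mL for 1 h. Hypotonic NP40 lysis gave cytosol; nuclei extracted in 420 mM NaCl HEPES buffer pH 7.5. Nuclear p65 by Western blot, lamin loading control, tubulin/lamin verifying fractions; n = 3.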

The source made the active and inactive calls. The rule behind the calls is not given here.

Transcription factor p65 (Homo sapiens), sequence (Q04206 whole entry): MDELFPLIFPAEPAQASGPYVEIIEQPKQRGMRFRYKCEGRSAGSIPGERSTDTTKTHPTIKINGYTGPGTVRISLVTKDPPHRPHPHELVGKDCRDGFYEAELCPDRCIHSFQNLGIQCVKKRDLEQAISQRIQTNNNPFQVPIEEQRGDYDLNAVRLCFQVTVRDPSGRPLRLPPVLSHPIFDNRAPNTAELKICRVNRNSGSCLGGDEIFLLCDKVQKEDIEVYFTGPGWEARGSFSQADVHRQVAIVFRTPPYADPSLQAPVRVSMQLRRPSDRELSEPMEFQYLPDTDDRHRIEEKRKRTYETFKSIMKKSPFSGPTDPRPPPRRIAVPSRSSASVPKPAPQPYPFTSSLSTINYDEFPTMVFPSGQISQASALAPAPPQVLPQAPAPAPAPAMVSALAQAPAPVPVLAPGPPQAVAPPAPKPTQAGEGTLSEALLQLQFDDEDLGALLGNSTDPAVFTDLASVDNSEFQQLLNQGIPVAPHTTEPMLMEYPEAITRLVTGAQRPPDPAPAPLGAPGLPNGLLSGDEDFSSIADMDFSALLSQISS

One may read the IC50 as the concentration that inhibits the measured activity by half. As to `CC1=CC(=O)[C@@H](O)[C@@]2(C)[C@H]1CC(=O)[C@@]1(C)[C@H]3C(=O)O[C@H]([C@@H]3C)[C@H](O)[C@@H]12` [EURYCOMALACTONE], the IC50 in data set [1] stood at 0.54 µM; in [3], 0.58 µM; in [10] it was 0.56 µM. Besides, the inhibition result in the data set listed under Homo sapiens [2], in the data set filed under Homo sapiens [4] and in the data set listed under Homo sapiens [11] was “Dose-dependent effect” throughout. Also, the inhibition result (in data set [5]; in [8]; in the data set listed under Homo sapiens [14]; in the data set filed under Homo sapiens [16]; in the data set listed under Homo sapiens [18]; in data set [19]) was “inactive” each time. Further, in data set [6], the Activity entry is “Non-Toxic”. The inhibition result in the data set listed under Homo sapiens [7], in the data set filed under Homo sapiens [13] and in the data set filed under Homo sapiens [17] was “Active” each time. Further, the result in the data set listed under Homo sapiens [9], in the data set listed under Homo sapiens [12] and in the data set filed under Homo sapiens [15] was inactive.

The values above are taken from ChEMBL document CHEMBL4138188, “Eurycomalactone Inhibits Expression of Endothelial Adhesion Molecules at a Post-Transcriptional Level” (J Nat Prod, 2017).
